Compound activity as filed in PubChem BioAssay.
KCC2 mod: modulates chloride dependent transport by human KCC2; B-score of Tl+ flux slope (higher = more flux/activation; lower = inhibition) at 10 µM; Q9H2X9; 190,000 compounds, 2.2% hits; KCC2 cells, thallium flux FluoZin-2 fluorescence;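 active = thallium flux slope and its plate-corrected score both differing from the plate sample mean at a set confidence after two filtering rounds, in either direction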;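 also: slope of fluorescence scaled to starting intensity during 10 to 20 s after thallium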
Target sequence (Q9H2X9 whole entry, looked up): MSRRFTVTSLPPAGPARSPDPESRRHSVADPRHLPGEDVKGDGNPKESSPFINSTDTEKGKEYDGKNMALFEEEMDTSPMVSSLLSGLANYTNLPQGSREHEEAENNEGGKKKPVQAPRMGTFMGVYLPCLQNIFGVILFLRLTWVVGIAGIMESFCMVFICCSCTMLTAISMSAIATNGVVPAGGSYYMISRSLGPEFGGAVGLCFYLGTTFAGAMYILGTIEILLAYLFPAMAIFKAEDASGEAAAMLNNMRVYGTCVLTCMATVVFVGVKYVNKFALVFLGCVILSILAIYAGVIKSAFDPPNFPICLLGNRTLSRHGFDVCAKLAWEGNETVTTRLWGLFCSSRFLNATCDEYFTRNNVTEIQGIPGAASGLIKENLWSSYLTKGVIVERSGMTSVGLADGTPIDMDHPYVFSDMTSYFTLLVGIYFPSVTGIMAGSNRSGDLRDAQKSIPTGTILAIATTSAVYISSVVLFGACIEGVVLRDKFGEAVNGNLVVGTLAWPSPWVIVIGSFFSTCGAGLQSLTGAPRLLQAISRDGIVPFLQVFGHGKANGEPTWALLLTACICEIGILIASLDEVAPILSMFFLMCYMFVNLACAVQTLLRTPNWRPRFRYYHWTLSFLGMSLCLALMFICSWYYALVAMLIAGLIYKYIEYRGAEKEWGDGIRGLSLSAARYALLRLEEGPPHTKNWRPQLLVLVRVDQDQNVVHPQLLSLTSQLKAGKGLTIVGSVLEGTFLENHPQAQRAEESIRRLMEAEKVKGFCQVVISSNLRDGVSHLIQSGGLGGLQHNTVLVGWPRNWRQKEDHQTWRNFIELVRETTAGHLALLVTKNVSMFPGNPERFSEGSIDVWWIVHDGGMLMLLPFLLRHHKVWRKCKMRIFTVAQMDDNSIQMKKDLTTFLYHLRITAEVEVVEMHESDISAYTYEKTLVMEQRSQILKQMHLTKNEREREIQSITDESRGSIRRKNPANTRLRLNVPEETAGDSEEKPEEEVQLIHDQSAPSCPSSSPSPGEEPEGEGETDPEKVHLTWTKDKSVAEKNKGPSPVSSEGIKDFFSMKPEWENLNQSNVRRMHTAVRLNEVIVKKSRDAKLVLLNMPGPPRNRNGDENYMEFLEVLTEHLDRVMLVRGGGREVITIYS
Yeast life ext: extends the lifespan of yeast | S. cerevisiae growth with nicotinamide, OD615; deaD strain in restrictive glucose medium | inhibition of the nicotinamide effect, % at 10 µM | 130,000 compounds, 0.68% hits;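 active = inhibition above a set limit, placed 3 SD over the median of all compounds, cut at about 26% in these data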;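 also: 0% = nicotinamide-treated wells and 100% = cells grown without nicotinamide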
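System: DeaD-strain S. cerevisiae / Buffer or medium: CSMM-D, restrictive glucose (dextrose) synthetic minimal medium / Probe or stimulus: nicotinamide, 1.5 mM, co-present with compound / Compound: one concentration, 10 µM, DMSO 0.25% / Incubation: 48 h compound exposure at 30 °C, humidified / Technique: optical density (absorbance) at 615 nm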
RAM inhibit: blocks the yeast RAM network. 190,000 compounds, 1.8% hits. S. cerevisiae dse1pr::URA3 reporter, 5-FOA growth OD615, 2 d; analog-sensitive cbk1-as2 kinase mutant strain. inhibition, % at 50 µM;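 active = inhibition above a set limit, 3 SD over mean compound inhibition, cut at about 8.4% in these data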;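 also: 0% = DMSO-only wells with no growth and 100% = 10 µM 1-NA-PP1 full growth; inhibition rescues growth on 5-FOA so higher OD means more RAM inhibition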
WT yeast gro inh: growth inhibition of WT yeast, mitochondrial fusion screen | mitochondrial fusion phenotypic screen, WT strain | inhibition, % at 10 µM | 190,000 compounds, 2.1% hits; in the data active = inhibition above about 58%; tested in S. cerevisiae
BB579 growth dn: yeast BB579 growth reduction in restrictive medium | S. cerevisiae BB579 growth, OD615, 48 h | inhibition, % at 10 µM | AID 804 | 140,000 compounds, 0.51% hits;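 active = inhibition above a set limit, 3 SD over the mean compound inhibition, cut at about 44% in these data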
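Test system: Saccharomyces cerevisiae DeaD strain BB579, replicative lifespan model yeast | Buffer or medium: Restrictive CSMM-D medium | Doses: One dose, 10 µM compound with 0.25% DMSO | Incubation: 48 h exposure, 30 °C | Detection: Culture absorbance at 615 nm | Control set: Amphotericin B at 10 µg/mL as positive control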
An asterisk follows results filed as active; / = no result shown. Hits are enriched below; roughly 5.5% of the tested compounds scored in any of these assays.

SMILES	KCC2 mod	Yeast life ext	RAM inhibit	WT yeast gro inh	BB579 growth dn
Cc1cc(Br)c(Cl)cc1NC(=O)CN1C(=O)C2C3CC(c4ccccc4)C(C3)C2C1=O (configuration not stated)	0.108	7.2	4.4	69.6*	-28.6
N#Cc1nc(Cc2ccccc2)oc1N1CCN(c2cccc(Cl)c2)CC1	/	-4.9	11.3*	26.4	-33.7
O=C(C1CC12CCCC2)N1CCC(CO)(Cc2ccccc2Cl)CC1 (configuration not stated)	/	/	-0.4	18.0	/
CCOC(=O)c1nnn(-c2nonc2N)c1-c1ccc(OC)cc1	/	-6.0	1.4	-13.8	-71.7
O=C(NC(=S)Nc1ccccn1)c1cc(-c2ccccc2)nc2ccccc12	21.9*	-2.1	2.5	30.1	-14.0
COc1ccc2c(c1)CCc1c(C(=O)N3CC4(C)CC3CC(C)(C)C4)noc1-2 (configuration not stated)	0.39	-9.7	8.1	73.2*	-80.8
CCSc1ccccc1C(=O)Nc1ccc(S(=O)(=O)NC(C)=O)cc1	3.16	/	1.3	-0.6	/
FC(F)(F)c1cccc(NC(=S)N(CCCN2CCCC2)Cc2cccn2Cc2ccc(Cl)cc2)c1	0.571	/	4.0	94.7	/
CC(C)CC(=O)/C=C/n1c(=S)oc2ccccc21	0.788	-0.5	1.9	5.4	-17.0
O=C(/C=C/c1cccc(Cl)c1)N1CCC(Cc2ccccc2)CC1	-3.96	-2.6	7.7	65.3*	-42.7
CCC(c1nnc(SCC(=O)Nc2ccc(Cl)cc2C(F)(F)F)n1C1CCCCC1)N(C)C (configuration not stated)	-0.855	3.8	0.0	8.6	-35.6
CC(Oc1ccc(Cl)cc1Cl)c1nc(-c2ccc(NC(=O)c3ccco3)cc2)no1 (configuration not stated)	/	-11.6	4.3	84.5*	-60.2
COc1cc(C2CC(=O)N(c3ccc(C)cc3)C(=O)C2)cc(OC)c1OC	1.22	/	/	/	/
O=C1c2ccccc2C(Nc2ccc(Cl)cn2)N1Cc1ccccc1 (configuration not stated)	-2.41	-3.4	-1.1	71.0*	-15.3
C=CCn1c(SCC(=O)/C(C#N)=C(\C)N)nnc1C1CCCCC1	0.355	-10.3	2.3	25.7	4.5
C=CCNC(=S)Nc1sc2c(c1C(=O)OCC)CC(C(C)C)OC2 (configuration not stated)	31.9*	-10.2	2.9	10.1	-62.2
COc1ccc(N2CCN(c3oc(Cc4ccccc4)nc3C#N)CC2)cc1	0.0211	-24.0	10.6*	-1.4	-26.9
Cc1ccc(Cl)cc1Nc1nc(-c2sc(NC(=O)c3ccccc3)nc2C)cs1	-0.701	-4.2	9.3*	-7.7	-84.0
COc1ccc(CNC(=O)CN(C(=O)CCC(=O)Nc2ccccn2)c2cccc(C)c2)cc1	-0.591	/	10.2*	-6.9	/
CCOC(=O)C1CCCN(c2c(C(=O)c3ccccc3)cnc3ccccc23)C1 (configuration not stated)	-2.4	/	2.3	58.8*	/
Cc1cccc(-n2ncc3c(N(C)Cc4ccccc4)ncnc32)c1	0.00711	/	/	70.4*	/
CC1(C)CC(=S)Nc2ccccc2S1	4.73*	/	1.0	11.5	-16.0
O=C(NC1CCCc2ccccc21)C12CC3CC(CC(O)(C3)C1)C2 (configuration not stated)	-0.058	/	0.0	6.0	/
Cc1ccc(CN(C(=O)c2cc(=O)c3cc(C)cc(C)c3o2)C2CCS(=O)(=O)C2)cc1 (configuration not stated)	0.674	/	/	/	/
COc1ccc(/C=C(\CC(=O)O)c2nc3ccccc3o2)cc1	/	/	9.6*	-1.8	/
SMILES	KCC2 mod	Yeast life ext	RAM inhibit	WT yeast gro inh	BB579 growth dn
Clc1ccc(OCCSCc2nc3ccccc3[nH]2)cc1	/	-12.4	-0.5	79.3*	-48.0
Cc1cccc(-n2c(C)cc(/C=C3\C(=N)N4N=C(CC(C)C)SC4=NC3=O)c2C)c1	0.679	4.5	7.9	2.4	-34.9
CSc1ccc(/C=N/n2c(Cc3ccc(Br)cc3)n[nH]c2=S)cc1	2.7	/	10.0*	71.2*	/
Cc1nn(-c2ccccc2)c(N2CCCC2)c1/C=N/Nc1ccc(S(=O)(=O)Nc2ccccc2)cc1[N+](=O)[O-]	0.0491	3.9	9.0*	2.0	-8.0
CSc1cccc(NC(=S)N2CCCN(Cc3ccc(F)cc3)C2)c1	0.0309	/	0.7	7.8	/
Cc1ccc(S(=O)(=O)n2nc(C)cc2C)cc1	/	-7.5	0.5	1.6	-30.1
CC(C)OC(=O)c1c(F)c(F)c(N2CCOCC2)c(F)c1F	/	44.3*	1.0	0.7	-6.2
CC(C)CN(C(=O)c1nn(C)c(=O)c2ccccc12)c1nc2ccccc2s1	/	-5.5	1.6	67.1*	-2.2
Cc1cc(S(=O)(=O)NCC(C)C)ccc1OCC(=O)NCC1CCCO1 (configuration not stated)	0.404	4.0	0.9	-19.4	-19.8
O=C1C=C(Nc2ccccc2)c2ccccc2C1=O	0.155	/	1.6	73.9*	/
Cc1onc(-c2ccccc2Cl)c1C(=O)Nc1ccc(F)c(F)c1	/	-10.9	0.9	10.7	-23.2
Cc1csc(NC(=O)c2cc(-c3ccccc3)nc3ccccc23)n1	-0.626	-4.8	2.3	61.9*	-14.8
O=C1NC(=O)/C(=C\c2ccccc2Oc2ccc(F)c(F)c2)S1	-4.29	-4.2	5.3	30.0	-21.0
COc1ccc(/C=N/NC(=O)c2ccn[nH]2)cc1COc1ccc(F)cc1	-0.246	-16.2	5.2	11.7	-23.0
COc1ccc2cc(CN(CC3COCCO3)S(=O)(=O)c3ccc(Cl)cc3)c(=O)[nH]c2c1 (configuration not stated)	-0.348	-15.8	5.5	8.4	-52.5
CCOc1ccc(/C=C2\SC(=S)N(C)C2=O)cc1OC	0.22	/	/	/	/
O=C(c1cccs1)N(Cc1nc2sc3c(c2c(=O)[nH]1)CCCC3)C1CCCC1	-0.141	8.5	-1.5	61.5*	-15.7
Fc1cc(Br)ccc1NC(=S)Nc1ccccc1	0.781	-4.6	-0.6	7.4	-6.7
COc1ccc(-c2nc(=S)c3c([nH]2)Oc2ccc(C)cc2C3)cc1O	4.55	0.5	2.5	13.1	-54.6
COC(=O)CN(c1ccc2c(c1)OCCO2)S(=O)(=O)c1ccccc1	-0.394	21.8	2.4	72.6*	-17.3
COc1ccc(C2(CNC(=O)c3ccc(OCC(C)C)cc3)CCOCC2)cc1	-1.34	1.3	-1.3	20.4	7.4
Cc1cccc(N=Cc2[nH]c3ccc(Br)c(Cl)c3c2O)c1	0.338	2.0	0.7	-6.0	-20.3
NC(=S)N=Nc1c(O)[nH]c2ccccc12	0.944	6.6	1.3	-13.0	-30.6
COC(=O)c1ccc(C23CC4(C2)[C@H](CN(C)[C@@H]4c2ccccc2)C3c2ccc(Cl)nc2)cc1 (some centres not stated)	-0.493	/	/	/	/
Cc1ccc(NC(=O)C2C(=O)N(C)c3ccccc32)cc1 (configuration not stated)	0.104	27.9*	0.3	-0.3	-23.0
SMILES	KCC2 mod	Yeast life ext	RAM inhibit	WT yeast gro inh	BB579 growth dn
O=C(O)CCC(=O)Nc1ccc(Oc2ncnc3cc(Cl)ccc23)nc1	2.43	/	/	/	/
COCCNC(=O)C(c1cccc(OC)c1)N(Cc1cccs1)C(=O)Cn1nnc2ccccc21 (configuration not stated)	-0.619	-2.7	8.6*	-0.7	-15.2
Cc1n(-c2ccccc2)c2ccc(Cl)cc2[n+]1CCO	0.571	/	0.9	13.0	/
CC(=O)c1sc(NC(=O)c2c(F)cccc2F)nc1C	-0.348	-13.9	2.7	-3.9	18.1
Cc1ccc(C(C)C)cc1OCC(=O)N/N=C/c1ccc2c(c1)OCCO2	-0.281	-7.3	0.5	76.9*	-23.3
O=c1c2ccccc2n(Cc2ccc(F)cc2)c(=O)n1C1CCCC1	-1.35	-13.1	1.9	77.3*	-20.5
O=C(NCc1cccs1)c1ccc([N+](=O)[O-])cc1	1.12	-2.0	1.4	-9.2	-17.2
S=c1[nH]nc(CSc2nc3ccccc3s2)n1C1CCCCC1	30.3*	-3.5	5.7	16.9	10.7
